PubChem BioAssay AID624025 (Broad Institute, 2012)
Where “and” joins values, the source holds several entries; their conditions need not be identical. Identical values can stand only once. Calls of active or inactive are those of the source.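 How the source made its calls: active means compounds whose fitted half-maximal growth inhibition dose lies at or below twice the top tested dose; inconclusive means flat curve with 30 to 70% growth loss, or bad fit; inactive means the rest.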

Legend:
[1] = S. cerevisiae growth inhibition in glucose medium, dose response, OD600, powder samples, set 4 (AID 624025); conditions: S. cerevisiae growth in glucose, OD600, 48 h; at 3 µM (top of the series)
How it was run: (§1)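 Incubation: 48 h static incubation at 30 °C, humidified. Material: Saccharomyces cerevisiae yeast cells, growth in glucose medium. Signal: optical density at 600 nm. Doses: pin-transferred compounds.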

[2] = system: S. cerevisiae growth in glucose, OD600, 48 h; assay: as above
How it was run: as §1

## CCOC(=O)N1C(=O)C2(CCCCC2)N(c2ccccc2)C1=S
[1]
  activity change, negative = inhibition: -5.67% (inactive)

## CCOC(=O)N1C(=O)C2(CCCCC2)N(c2ccc(C#N)cc2)C1=S
[1]
  activity change, negative = inhibition: -20.2% (inactive)

## C/C=C/[C@@H]1[C@H]2C[C@@H](C)CC[C@@H]2C(C)=C[C@H]1C(=O)c1c(O)c(-c2ccc(O)cc2)c[nH]c1=O
[1]
  activity change, negative = inhibition: -15.3% (inactive)

## CCOC(=O)N1C(=O)C2(CCCCC2)N(c2ccc(F)cc2)C1=S
[1]
  activity change, negative = inhibition: -7.11% (inactive)

## CCOC(=O)N1C(=O)C2(CCCCC2)N(c2cccc(C)c2)C1=S
[1]
  activity change, negative = inhibition: -12.2% (inactive)

## CCOC(=O)N1C(=O)C2(CCCCC2)N(c2ccc(C)cc2)C1=S
[1]
  activity change, negative = inhibition: -14.8% (inactive) and -15% (inactive)

## CC1/C=C/C=C\C=C\C=C\C=C\C=C\C=C\C(O[C@H]2OC(C)C(O)C(N)C2O)CC2OC(O)(CC(O)CC(O)C(O)CCC(O)CC(O)CC(=O)OC(C)C(C)C1O)CC(O)C2C(=O)O (stereo partly drawn)
[2]
  AC50: 527 nM

## CCOC(=O)N1C(=O)C2(CCCCC2)N(c2ccc(Cl)cc2)C1=S
[1]
  activity change, negative = inhibition: 0.052% (inactive)
